From PubChem BioAssay
A selection: hits, their analogues and other compounds. The true share with any hit is near 3.4%.
ANO1 block: blocks the mouse calcium-activated chloride channel TMEM16A; HEK293 TMEM16A/YFP iodide influx fluorescence, ionomycin; normalized B-score (activity score, 25-100; higher = stronger inhibition) at 10 µM; 310,000 tested, 1.2% active; AID 588511;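 active = ratio plate-corrected score three or more library SD toward inhibition, starting fluorescence score within five deviations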;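 also: score derived from kinetic fluorescence span divided by baseline fluorescence per well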
m5-HT2A agonist: mouse HTR2A agonism via beta-arrestin recruitment; P35363; CHO-K1 mHTR2A beta-arrestin complementation, luminescence; percent of 30 µM serotonin response; activation, % at 7.6 µM; 360,000 tested, 0.66% active;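 active = activation above a run cutoff, the mean activation of all tested compounds plus 3 SD, cut at about 14% in these data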;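 also: 0% = plate median of compound wells and 100% = 30 µM serotonin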
MC4R antag cAMP: human MC4R antagonism in cAMP assay. MC4R-expressing cells, MTII-stimulated cAMP, LANCE TR-FRET. 360,000 tested, 0.48% active. P32245. inhibition, % at 6.5 µM;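 active = inhibition above its plate's cutoff, the mean of tested wells on that plate plus 3 SD, cut at about 29% in these data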;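 also: 0% = Melanotan II alone and 100% = Melanotan II plus saturating MCL0020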
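System: U2OS cells stably expressing human melanocortin 4 receptor (MC4R). Reagent: Melanotan II challenge after compound preincubation. Doses: 6.5 µM. Times: 30-min compound, 1-h challenge, 1-h detection, room temperature. Measured by: TR-FRET with Eu-cAMP and labeled anti-cAMP, 671 nm. Replicates: singlicate.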
MC4R barr agon: human MC4R agonism via beta-arrestin; P32245; U2OS MC4R beta-arrestin complementation, luminescence; percent of melanotan II response, DMSO zero; activation, % at 8.9 µM; 360,000 tested, 0.98% active; AID 540308;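 active = activation above a per-plate cutoff, the mean activation of sample wells on that plate plus 3 SD, cut at about 8% in these data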
TMEM16A act: activators or potentiators of mouse TMEM16A chloride channel; Q8BHY3; HEK293 TMEM16A/YFP-H148Q/I152L, iodide quench fluorescence; stronger effect = lower value; B-score at 10 µM; 340,000 tested, 0.3% active; AID 623877;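 active = fluorescence-ratio B-score plate-corrected deviation score at least 3 library SD below zero, with starting fluorescence score within 5 deviations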;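 also: channel opened by trigger with iodide after compound preincubation; score built on the fluorescence ratio of max minus min over baseline; more negative score means more quench and so TMEM16A activation or potentiation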
MIN6 prolif: inducers of beta-cell replication in MIN6 cells; AID 2380; MIN6 cells proliferation, ATPlite luminescence, 48 h; cells starved in 0.2% serum; 100% = growth in 10% serum; 330,000 tested, 0.29% active; proliferation, % at 10 µM;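 active = compounds whose signal lies at least 3.5 SD above the mean of all wells on their plate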;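 also: 0% = DMSO-treated cells in low-serum medium and 100% = 10% serum control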
MC4R barr conf: human MC4R beta-arrestin agonism confirmation | shares compounds with MC4R barr agon | U2OS MC4R beta-arrestin recruitment, luminescence; scaled DMSO 0%, Melanotan II 100% | 2,400 tested, 31% active | activation, % at 8.9 µM;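 active = mean activation across replicates above the hit cutoff set in the earlier primary screen, cut at about 8% in these data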
MOR DOR agonist: activates mu-delta opioid heterodimer, MC4R agonist counter-screen. shares compounds with MC4R barr agon. U2OS PathHunter beta-arrestin, beta-gal luminescence; percent of deltorphin B response, DMSO zero. activation, % at 9.2 µM. 2,400 tested, 5.8% active. AID 602194;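 active = mean activation across replicates exceeds the hit threshold derived in the earlier primary screen, cut at about 18% in these data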;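 also: 100% = deltorphin B at 0.9 µM final and 0% = DMSO alone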
Target sequence (P35372 whole entry, looked up): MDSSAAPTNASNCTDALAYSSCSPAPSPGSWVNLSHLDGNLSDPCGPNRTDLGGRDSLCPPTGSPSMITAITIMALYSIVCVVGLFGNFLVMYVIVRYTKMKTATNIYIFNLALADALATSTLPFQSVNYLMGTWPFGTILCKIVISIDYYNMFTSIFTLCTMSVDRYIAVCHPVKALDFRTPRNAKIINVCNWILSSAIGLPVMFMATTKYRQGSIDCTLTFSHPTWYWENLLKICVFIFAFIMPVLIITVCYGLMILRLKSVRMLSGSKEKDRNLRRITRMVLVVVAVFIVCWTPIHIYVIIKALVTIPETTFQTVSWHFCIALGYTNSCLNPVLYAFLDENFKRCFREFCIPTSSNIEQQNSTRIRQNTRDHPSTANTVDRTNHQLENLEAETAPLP
Target sequence (P41143 whole entry, looked up): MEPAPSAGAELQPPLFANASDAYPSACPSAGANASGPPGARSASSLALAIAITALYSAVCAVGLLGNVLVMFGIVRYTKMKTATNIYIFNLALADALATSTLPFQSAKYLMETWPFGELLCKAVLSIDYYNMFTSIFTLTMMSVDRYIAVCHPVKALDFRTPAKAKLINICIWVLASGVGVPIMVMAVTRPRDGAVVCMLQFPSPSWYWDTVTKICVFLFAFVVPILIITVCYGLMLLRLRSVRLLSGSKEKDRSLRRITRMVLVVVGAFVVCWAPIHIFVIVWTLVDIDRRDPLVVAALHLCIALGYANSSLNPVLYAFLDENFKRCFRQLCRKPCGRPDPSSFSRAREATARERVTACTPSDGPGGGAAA
* = called active by the depositor; i = inactive; / = not tested or not shown.

SMILES	ANO1 block	m5-HT2A agonist	MC4R antag cAMP	MC4R barr agon	TMEM16A act	MIN6 prolif	MC4R barr conf	MOR DOR agonist
COc1ccc(C(CNC(=O)c2ccc(-c3cccc(C(F)(F)F)c3)o2)N2CCOCC2)cc1 (centres undefined)	i	-1	11	-2	i	-7	/	/
CCCCNC(=O)C(NC(=O)c1ccc2ccccc2c1)C(=O)c1ccccc1 (centres undefined)	/	-2	/	/	/	/	/	/
C#CCN1C(=O)S/C(=C\c2ccc(N3CCOCC3)cc2C)C1=O	i	-2	6	11*	i	0	-3	3
Cc1cc(C)c(CN2CCN(CCCn3cnc(C(=O)Nc4ccc(C)c(C)c4)n3)CC2)c(C)c1	/	2	1	16*	/	/	24*	10
Cc1ccc(-c2cc(C(=O)N3N=C(C(F)F)CC3(O)C(F)F)c3ccccc3n2)cc1C (centres undefined)	i	2	12	2	i	-6	/	/
O=C(NCC1CCCN(C(=O)Cc2ccccc2Cl)C1)c1ccc(F)cc1 (centres undefined)	i	5	1	-1	i	-1	/	/
CC/C(=N/Nc1cccc(Cl)c1)c1cnnc(SC)n1	i	8	-7	0	i	-3	/	/
O=c1c2c([nH]c3ccccc13)CCCCC2	i	-1	10	1	i	-2	/	/
O=C(Cc1ccc(Cl)cc1)Nc1ccc(-c2nnc(-c3ccco3)o2)cc1	i	-6	-2	12*	i	-2	13*	10
COc1ccc(C(O)c2nc(-c3cccc(CO)c3)cs2)cc1 (centres undefined)	/	8	2	0	/	/	/	/
CCc1nc2ccc(C(=O)N(C)CCCN(C)C)cn2c1N(C)Cc1cc2ccccc2s1	/	-4	0	-1	/	/	/	/
CC(=O)c1ccc(S(=O)(=O)Nc2ccc(C(=O)NCCCn3ccnc3)cc2)cc1	/	-11	-2	1	i	-5	/	/
O=C1C2CCCN2C(c2ccc(F)cc2)N1c1ccc(Cl)cc1 (centres undefined)	i	6	3	-1	i	-2	/	/
Cn1c(SCC(=O)Nc2cccc(Br)c2)nnc1-c1cc2ccccc2o1	i	0	3	11*	i	-3	2	1
O=C(Cn1ccccc1=O)NCc1ccc(F)cc1	i	6	0	2	i	3	/	/
Cc1ccccc1NC(=O)CSc1nnc2ccc(-c3cccnc3)nn12	i	-4	7	1	i	-5	/	/
Cc1sc(NC(=O)CSc2nnc(COc3ccc(Cl)cc3)n2C)c(C#N)c1C	i	1	4	11*	i	0	4	7
CCCCc1nc2sc3c(SCC(=O)NCc4ccco4)ncnc3c2c2c1CCC2	i	3	16	14*	i	-3	2	4
Cc1occc1-c1nnc(SCC(=O)Nc2nc(C(C)(C)C)cs2)o1	i	3	21	12*	i	-5	4	6
COc1ccc(-n2nnnc2SCC(=O)Nc2c(C)n[nH]c2C)cc1	/	-1	2	-1	i	4	/	/
CCCc1nc2oc3c(Cl)ncnc3c2c2c1CCCC2	i	-2	18	-1	i	-4	/	/
COc1cccc(NC(=O)CN(C)C(=O)CN2C(=O)NC3(CCCC3)C2=O)c1	i	-8	9	1	i	0	/	/
CC(C)(C)OC(=O)N1CCC(C(=O)Nc2cccc(C(=O)N3CCCCC3)c2)CC1	/	0	6	-2	/	/	/	/
Cc1cc(C)nc(N2CCC(C(=O)Nc3cccc(C(F)(F)F)c3)CC2)n1	i	0	1	14*	i	-3	0	6
Cc1cc(F)cc(-c2cc(C(=O)NCC3CCCCC3)[nH]n2)c1	/	-5	-3	13*	/	/	0	5
SMILES	ANO1 block	m5-HT2A agonist	MC4R antag cAMP	MC4R barr agon	TMEM16A act	MIN6 prolif	MC4R barr conf	MOR DOR agonist
CN1CCN(CC(O)COc2ccc(S(=O)(=O)N3CCOCC3)cc2)CC1 (centres undefined)	/	0	0	-2	i	1	/	/
CCOc1ccc(NC(=O)c2cccs2)c([N+](=O)[O-])c1	i	3	-3	18*	i	-2	2	9
COC[C@H]1CCCN1[C@H]1CS(=O)(=O)N[C@@H]1COCc1ccccc1	/	6	/	/	/	/	/	/
CCC(C)(C)c1ccc(OCCCC[n+]2cccc(C)c2C)c(C(C)(C)CC)c1	100*	-3	3	23*	i	-3	22*	15
CN1CCN(CCNC(=O)Cn2c(=O)c3cccn3c3ccc(F)cc32)CC1	i	-5	0	-1	i	-2	/	/
CCC(=O)NC(=S)Nc1ccc(NC(=O)c2ccc(C)c([N+](=O)[O-])c2)cc1	i	-4	11	11*	i	-1	0	7
CCOc1ccc(C2CC(c3ccc(CC)cc3)Nc3nc(N)nn32)cc1 (centres undefined)	i	-1	10	10*	i	-2	8	3
CC1CCCN(C(=O)COC(=O)C2CCN(S(=O)(=O)c3ccc(Cl)c(C(F)(F)F)c3)CC2)C1 (centres undefined)	i	6	-4	56*	i	-5	2	2
O=C(Nc1ccc(N2CCN(C(=O)c3cccs3)CC2)cc1)c1ccc(Br)o1	/	-1	-3	0	i	-3	/	/
C=CCn1c(=S)[nH]c2cc(C(=O)Nc3ccc(OC)c(OC)c3)ccc2c1=O	i	-3	1	10*	i	0	-1	5
Cc1cc(N/N=C\c2ccccc2)nc(-c2ccccc2O)n1	i	-1	-2	20*	i	-3	2	6
NC(=O)CC(NC(=O)Cc1ccc(Br)cc1)c1ccc(NC2CCCCCC2)c([N+](=O)[O-])c1 (centres undefined)	i	-2	6	-2	i	-8	/	/
CCCCCCCCCCCCCCCC[n+]1ccc(/C=N/O)cc1	i	5	7	20*	i	-3	64*	16
CN1C2CCC1CC(NS(=O)(=O)c1cccc(C(F)(F)F)c1)C2 (centres undefined)	i	-1	-5	-4	i	1	/	/
